High-throughput results as filed in PubChem.
EBV gp42 inh: EBV gp42 inhibition; 0.42% of 220,000 active; Q1HVG2; inhibition, % (tested at 21.74 µM); Fluorescence polarization binding assay, mP read-out; in the data active = inhibition above about 50%
Runt-SMMHC FRET: blocks binding of human RUNX1 Runt domain to CBFb-SMMHC | Q01196+Q13951 | Cerulean-Runt/Venus-CBFb-SMMHC FRET ratio 530/480, 1 h | inhibition, % at 20 µM | 0.74% of 220,000 active;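 active = mean inhibition across duplicate retests at 20 µM reaching about 50%, limit read from the data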;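 note: 0% = DMSO wells and 100% = wells with excess untagged CBFb-SMMHC; inhibitors lower the FRET ratio by blocking Runt binding to CBFb-SMMHC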
Target sequence (Q01196 whole entry, looked up, the tested form may be a part): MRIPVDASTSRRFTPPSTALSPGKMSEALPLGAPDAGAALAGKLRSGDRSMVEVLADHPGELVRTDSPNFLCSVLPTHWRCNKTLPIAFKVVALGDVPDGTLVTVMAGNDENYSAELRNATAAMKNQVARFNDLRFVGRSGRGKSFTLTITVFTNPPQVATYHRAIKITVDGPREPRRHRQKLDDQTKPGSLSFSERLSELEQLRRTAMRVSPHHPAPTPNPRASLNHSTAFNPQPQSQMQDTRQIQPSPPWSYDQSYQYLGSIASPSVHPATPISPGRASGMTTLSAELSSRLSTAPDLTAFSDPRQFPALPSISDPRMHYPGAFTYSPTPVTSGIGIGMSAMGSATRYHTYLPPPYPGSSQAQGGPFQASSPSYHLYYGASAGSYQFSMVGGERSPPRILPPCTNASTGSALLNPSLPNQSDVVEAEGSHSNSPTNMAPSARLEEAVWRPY
Target sequence (Q13951 whole entry, looked up, the tested form may be a part): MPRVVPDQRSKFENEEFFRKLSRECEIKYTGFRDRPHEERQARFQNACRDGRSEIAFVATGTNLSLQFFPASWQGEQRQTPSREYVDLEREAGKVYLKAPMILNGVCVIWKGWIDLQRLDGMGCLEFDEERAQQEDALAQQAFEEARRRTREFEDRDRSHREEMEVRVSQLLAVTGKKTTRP
RanGTP-Impb inh: disruptors of Ran-importin-beta complex formation – biochemical, FRET, CFP-Ran, YFP-importin-beta, homogeneous, primary screen | cell-free CFP-Ran/YFP-importin-beta FRET ratio | inhibition, % (no concentration beside the values) | 1.1% of 300,000 active | AID 2216;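 active = more than half of the replicate wells show a fall in the fluorescence ratio signal beyond about 16%, limit read from the data, passing the limit was not always enough; inconclusive = exactly half of the replicate wells pass the set limit; inactive = fewer than half of replicates pass the limit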;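 note: 0% = DMSO wells and 100% = Ran loaded with GDP instead of GTP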
LANA-H2B inh: blocks KSHV LANA binding to histone H2A/H2B; Q9QR71; cell-free LANA-H2A/H2B peptide, fluorescence polarization; inhibition, % (test concentration not listed); 0.6% of 320,000 active; AID 2629; in the data active = inhibition mostly above about 10%, no sharp cut-off; inactive = mostly below about 6.7%
MEX-5 binding: C. elegans MEX-5 TCR-2 RNA binding activity | 0.38% of 300,000 active | MEX-5/FITC-TCR2 RNA binding, fluorescence polarization; active compounds read low | activity score (negative = inhibition of binding), % at 10 µM | Q9XUB2;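 active = inhibition past about -25% in most replicates, and total fluorescence under double the plate's negative control median, limit read from the data; inconclusive = replicates evenly split on the limit, or fluorescence at least double controls; inactive = too little inhibition in most replicates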;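 note: 0% = DMSO and -100% = 5 µM competing unlabeled TCR2 RNA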
Runt-CBFb FRET: blocks binding of human RUNX1 Runt domain to CBFb; Q01196+Q13951; Cerulean-Runt/Venus-CBFb FRET ratio 530/480, 1 h; inhibition, % at 20 µM; 0.46% of 220,000 active; AID 1496;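 active = inhibition over about 50% at 20 µM in the single-dose screen, limit read from the data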;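 note: 0% = DMSO wells and 100% = excess unlabeled CBFb competitor control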
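Schedule: protein complex preformed 1 h, compound exposure 1 h, room temperature, dark; test system: Cerulean-labeled Runt domain protein; amount: 100 nM per protein; buffer or medium: Tris 50 mM pH 7.5, KCl, K2SO4, 0.01% BSA; read-out: loss of energy transfer signal; detection: FRET fluorescence; controls: 5 µM unlabeled CBFb as full-inhibition high control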
* = called active by the depositor; ? = inconclusive; . = no result given; + = active, no number; ! = a repeat was not active. Only some compounds are listed: those with a hit (about 2.4% of all), similar ones and a draw of the others.

SMILES	EBV gp42 inh	Runt-SMMHC FRET	RanGTP-Impb inh	LANA-H2B inh	MEX-5 binding	Runt-CBFb FRET
COc1ccc(C2C(C#N)=C(C)NC3=C2C(=O)CC(C)(C)C3)cc1 (stereo not drawn)	-18.5	39.9	-2.0	-6.6	-3.2	16.8
Cc1cc(C)c2nc3nc(C)c(C)cc3c(N)c2c1	11.7	91.9*	13.6	.	-2.6	19.1
C[C@H](CO)N1C[C@H](C)[C@@H](CN(C)S(=O)(=O)c2ccc(F)cc2)Oc2ccc(NC(=O)Nc3ccc(C(F)(F)F)cc3)cc2C1=O	.	.	.	-2.4	.	.
O=C(O)C(Cc1ccccc1)NC(=O)C(Cc1ccccc1)NC(=O)C12CC3CC(CC(C3)C1)C2 (stereo not drawn)	.	.	?	0.1	2.3	.
N#CC1=C(N)N2C(=C(C#N)C13CCN(Cc1ccccc1)CC3)Nc1ccccc12	-10.1	18.6	33.6*	-2.7	0.0	12.1
Cc1cc(C(=O)N/N=C/c2ccc(-c3cccc(Cl)c3Cl)o2)n[nH]1	-66.0	-15.9	-0.5	1.3	-38.1*	-1.6
CC1Cc2ccccc2N1C(=O)CSc1nc2c(c(=O)n(C)c(=O)n2C)n1Cc1ccccc1 (stereo not drawn)	2.6	-6.4	-0.2	3.5	-2.3	-5.7
CCC(=O)Nc1ccc2nc3c(=O)[nH]c(=S)[nH]c3nc2c1	.	.	-13.3	-5.3	-46.4*	.
CC1CCN(C(=O)Cn2c(=O)oc3cc(S(=O)(=O)N4CCCCC4)ccc32)CC1	.	.	-0.4	-5.1	-2.5	.
COc1ccc(OC)c(C2CC(=O)N3CN(c4ccccc4)CSC3=C2C#N)c1 (stereo not drawn)	-11.1	62.0*	-6.8	3.9	6.1	32.9
Oc1c(CN2CCN(c3ccccn3)CC2)cc(Cl)c2cccnc12	-17.6	-13.5	23.9*	-2.6	-7.0	-1.7
COc1ccc(Br)cc1C1NC(=O)c2c(sc3c2CCN(C)C3)N1 (stereo not drawn)	.	65.0*	.	.	.	113.3*
Cc1noc(/C=C/N(C)C)c1S(=O)(=O)N1CCC(C(=O)O)CC1	-9.5	-4.0	8.2	0.3	-30.4*	-3.8
COc1ccccc1CNC(=O)CCC(=O)Nc1nnc(C)s1	-23.8	1.8	2.1	-33.4	-0.1	-1.4
CN1CCc2cc3c(c4c2[C@H]1[C@H](O)c1ccccc1-4)OCO3	58.7*	78.9	-2.4	7.0	-84.5*	-149.6
CCOC(=O)N1CCc2c(sc3c2C(=O)NC(c2ccccc2)N3)C1 (stereo not drawn)	-11.9	13.1	7.3	-0.8	-1.6	10.9
CCC(C)c1ccc(N(C(=O)c2ccco2)C(C(=O)NC2CCCC2)c2cccnc2)cc1 (stereo not drawn)	.	.	-3.0	1.1	-0.4	.
NS(=O)(=O)c1ccc(CCNC(=O)CNC(=O)c2ccc(Br)o2)cc1	.	.	.	23.4*	.	.
COc1ccc(C(CNC(=O)CSc2ccc(Br)cc2C)N2CCOCC2)cc1 (stereo not drawn)	.	.	-1.6	6.7	-0.2	.
O=C(c1ccc(F)cc1)N1CCN=C1c1ccccc1	-13.9	-1.3	-0.3	0.5	-0.1	-2.7
CCCCN(CC)C(=O)Cn1ncc2c3ccccc3n(CCC)c2c1=O	.	.	0.5	1.0	1.6	.
CC(Sc1ccc(S(=O)(=O)N2CCOCC2)cn1)c1ccccc1Cl (stereo not drawn)	.	.	.	0.9	.	.
CC(Sc1ccsc1[N+](=O)[O-])C(=O)NCc1ccccc1 (stereo not drawn)	-2.5	5.7	-1.5	22.2*	0.1	0.8
CCNC(=S)N/N=C/c1cc(C)n(-c2ccc(Cl)cc2)c1C	7.8	4.5	0.9	3.8	2.0	-0.3
NC(=O)c1ccc(Oc2cccc3cccnc23)c([N+](=O)[O-])c1	18.9	84.6*	-1.2	4.3	-3.8	36.1
SMILES	EBV gp42 inh	Runt-SMMHC FRET	RanGTP-Impb inh	LANA-H2B inh	MEX-5 binding	Runt-CBFb FRET
COc1ccc(Cn2c(N)c(C#N)c3nc4ccccc4nc32)cc1	-24.5	93.9*	33.3*	0.7	-0.1	79.7*
COc1ccc(N/C=C/C(=O)c2cc(OC)c(OC)c(OC)c2)cc1	.	.	-1.1	11.5*	-1.9	.
O=C(CCOc1ccccc1)NCC(c1ccco1)N1CCCCC1 (stereo not drawn)	-5.9	-0.2	?	7.9*	-1.9	0.4
CC(=O)c1ccc(N2CCN(S(=O)(=O)c3cn(C)cn3)CC2)cc1	.	.	1.6	8.8*	-1.7	.
CCOC(=O)C1(Cc2cccc(OC)c2)CCN(Cc2cnc(C)s2)CC1	-14.1	-1.1	45.0*	2.0	2.9	2.1
CCOc1ccccc1C1C(C#N)=C(N)SC(N)=C1C#N	-41.7	42.8	11.4	-1.1	-1.0	13.0
CCC(C)(C)NC(=O)c1ccc2c(c1)N(CC(=O)OC)C(=O)C(C)(C)O2	-19.3	-2.1	?	18.0*	-0.6	1.2
CCOC(=O)C1=C(C)NC2=C(C(=O)CC(C)(C)C2)C1c1ccc(N(C)C)cc1 (stereo not drawn)	-2.7	16.4	0.8	-0.9	-0.2	3.8
COc1cc2c(cc1OC)C(c1cccc(C)c1)CC(=O)N2 (stereo not drawn)	-14.8	-1.6	?	47.4*	-2.9	3.8
COCCCNC(=O)CCn1nc(-c2ccc(Cl)cc2)ccc1=O	.	.	-0.3	0.3	-1.2	.
Cc1ccc([C@H]2C(C(=O)O)=CC[C@@H](c3ccc(C)cc3)N2S(=O)(=O)c2ccc(C)cc2)cc1	.	.	.	+	.	.
C[C@@H]1CN([C@H](C)CO)C(=O)c2cc(NC(=O)Nc3ccc(C(F)(F)F)cc3)ccc2O[C@H]1CN(C)S(=O)(=O)c1ccc(Cl)cc1	.	.	.	+	.	.
CN1[C@@H]2CC(OC(=O)[C@H](CO)c3ccccc3)C[C@H]1[C@@H]1O[C@@H]12 (stereo partly drawn)	-5.3	0.6	-0.4	26.9*!	0.5	-1.7
Oc1ccccc1N1CCN(Cc2ncc(-c3ccccc3)o2)CC1	.	.	0.4	0.3	-1.7	.
Nc1cc(=O)[nH]c(SCC(=O)Nc2ccc(Oc3ccccc3)cc2)n1	.	.	32.3*	16.3*	1.7	.
COc1ccc(/C=C/C(=O)Nc2nnc(C(C)C)s2)cc1OC	-2.2	1.0	-2.0	19.7*	-2.0	-0.6
O=c1c2cc(Cl)ccc2[nH]c(=S)n1Cc1cccs1	-5.8	0.2	-3.4	-3.1	1.6	-1.3
CC(C)N(CCn1c(SCC(=O)Nc2cccnc2Cl)nc2ccccc2c1=O)C(C)C	.	.	.	9.9*	.	.
CNC(=O)C(=O)Nc1cc2c3c(c1)C(C)C(=O)N3CCC2 (stereo not drawn)	.	.	-1.5	1.2	1.9	.
O=C1c2cccc3cccc(c23)C(=O)N1OS(=O)(=O)c1ccc(Br)cc1	-19.6	-0.5	0.4	0.4	-0.2	3.8
OCCC1CN(C/C=C/c2ccco2)CCN1Cc1ccccc1 (stereo not drawn)	.	.	3.8	-0.1	-0.5	.
COc1ccccc1CNC(=O)CCC(=O)Nc1nnc(C(C)C)s1	-23.3	1.5	1.8	19.9*	0.9	-0.9
